Measured values collected from several papers.
Protocols differ between the studies behind these lines.
BUB1B: Mitotic checkpoint serine/threonine-protein kinase BUB1 beta (BUB1B, Homo sapiens, UniProt O60566)
CECR2: Chromatin remodeling regulator CECR2 (CECR2, Homo sapiens, UniProt Q9BXF3)
SLC6A2: Sodium-dependent noradrenaline transporter (SLC6A2, Homo sapiens, UniProt P23975)

CC(C)(C)c1nc(-c2cccc(NS(=O)(=O)c3c(F)cccc3F)c2F)c(-c2ccnc(N)n2)s1 — remaining activity (BUB1B; enzyme activity, inhibitor, radiometric; 1 µM): 101%
Cc1cnc(Nc2ccc(OCCN3CCCC3)cc2)nc1Nc1cccc(S(=O)(=O)NC(C)(C)C)c1 — ΔTm (CECR2; thermal stability, DSF; 10 µM): 0.12 °C
Clc1ccc(C(c2ccccc2)c2nnnn2CCCN2CCC(CCc3ccccc3)CC2)cc1 (stereo not drawn) — inhibition (SLC6A2; transporter uptake, inhibitor; HEK293; 1 µM): 50.1%
Oc1ccc(-c2nc(-c3ccncc3)c(-c3ccc(F)cc3)[nH]2)cc1 — ΔTm (CECR2; thermal stability, DSF; 10 µM): 1.3 °C
NS(=O)(=O)c1ccc(Nc2nc(-c3ccc(F)cc3)c3ccccc3n2)cc1 — remaining binding (CECR2; binding, competition with immobilised ligand; 1 µM): 79%
CC(C)CCC[C@@H](C)[C@H]1CC[C@H]2[C@@H]3[C@H](O)CC4=CC(=O)CC[C@]4(C)[C@H]3CC[C@]12C — Km (7-alpha-hydroxycholest-4-en-3-one 12-alpha-hydroxylase (Homo sapiens, UniProt Q9UNU6); enzyme activity, substrate): 0.505 µM
Nc1ncnc2occ(-c3ccc(NC(=O)Nc4cc(C(F)(F)F)ccc4F)cc3)c12 — remaining signal (Peripheral plasma membrane protein CASK (CASK, Homo sapiens, UniProt O14936); cell-free assay; 20 µM): 56%
CCCOc1ccc(OC)c(F)c1C(=O)c1ccc(C(=O)N[C@@H]2CNC[C@H]2NC(=O)c2ccc3[nH]ncc3c2)cc1 — remaining activity (cAMP-dependent protein kinase catalytic subunit PRKX (PRKX, Homo sapiens, UniProt P51817); enzyme activity, inhibitor; 0.75 µM): 4%
CNC(=O)c1cc(Oc2ccc(NC(=O)Nc3ccc(Cl)c(C(F)(F)F)c3)cc2)ccn1 — inhibition (Serine/threonine-protein kinase Chk2 (CHEK2, Homo sapiens, UniProt O96017, R145W); enzyme activity, inhibitor; 0.3 µM): -8%
Cc1cc2c(cc1N1C(=O)c3cccc4c(Cl)ccc(c34)C1=O)n(C)c(=O)n2C — ΔTm (CECR2; thermal stability, DSF; 10 µM): 3.5 °C
Cc1cc(NC(=O)c2cccc3cc(-c4cccc5[nH]nc(N)c45)ccc23)ccc1F — activity vs control (Serine/threonine-protein kinase Chk2 (CHEK2, Homo sapiens, UniProt O96017, I157T); enzyme activity, inhibitor; 0.1 µM): 72%
c1ccc(CCCC2CCN(CCCn3nnnc3C(c3ccccc3)c3ccccc3)CC2)cc1 — inhibition (SLC6A2; transporter uptake, inhibitor; HEK293; 1 µM): 84.9%
CC(=O)N[C@H]1CSSC[C@@H](C(=O)N[C@H](Cc2c[nH]c3ccccc23)C(N)=O)NC(=O)[C@H](Cc2ccccc2)NC(=O)[C@H](CCCNC(=N)N)NC1=O — Emax (Melanocortin receptor 4 (MC4R, Homo sapiens, UniProt P32245); cAMP, agonist; HEK293; 3 min): 0%
CC(C)(C)c1nc2c(s1)c1nc(N)ncc1c1ccc(NS(=O)(=O)c3c(F)cccc3F)c(F)c12 — remaining activity (BUB1B; enzyme activity, inhibitor, radiometric; 1 µM): 89%
Cc1ccc(C(=O)Nc2ccc(CN3CCN(C)CC3)c(C(F)(F)F)c2)cc1C#Cc1cnc2cccnn12 — remaining activity (Serine/threonine-protein kinase WNK4 (WNK4, Homo sapiens, UniProt Q96J92); enzyme activity, inhibitor; 23.5 nM): 93%
